The source made the active and inactive calls.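 Rule for the calls, unless noted: active = viability loss from added drug above about 55%, and viability with drug at most 40%, in both replicates (limit read from the data, passing the limit was not always enough); inconclusive = both conditions met in only one replicate; inactive = neither replicate meets both conditions.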
Tests used:
[1] = Her2 expression decrease, cell viability multiplex – SKBR3 breast tumor cells, AlphaScreen, ATP viability, primary screen (AID 461;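 active = Her2 level under about 52% in both replicate screens, with viability over 70% of control, limit read from the data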;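 for Her2 level: lower value means less Her2 protein in the cells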;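 for viability: percent of carrier control wells set as 100% viability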); settings: SKBR3 Her2 protein level, 18-24 h, measured here: SKBR3 viability, ATP luminescence, at 10 µM
[2] = target: Receptor tyrosine-protein kinase erbB-2 (Homo sapiens) (UniProt P04626); assay: as above; settings: 18-24 h, at 10 µM, stronger effect = lower value
[3] = reduced viability of SK-BR-3 breast cancer cells – cell-based, 24 h, human, pilot screen (AID 572;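 active = viability at or below 10% of carrier control in both of two separate runs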;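 note: compound exposure lasted between 18 and 24 h rather than exactly 24 h; 100% = carrier-treated control wells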); settings: SK-BR-3 viability, CellTiter-Glo luminescence, at 10 µM, stronger effect = lower value
[4] = HUVEC growth inhibition – cell-based, human, primary screen (AID 575;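 active = viability at or below 30% in both replicate assays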;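 note: 100% = median of untreated cell wells with 0.1% DMSO on each plate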); settings: HUVEC proliferation, CellTiter-Glo luminescence, 72 h; at 10 µM; stronger effect = lower value
Outline: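 system = HUVEC primary cells | amount = 1250 cells/well | buffer or medium = supplemented EBM, 2% fetal bovine serum | dosing = single-point 10 µM, DMSO 0.1% final | times = 72 h compound incubation | detection = CTG luminescence | read-out = % viability relative to median vehicle-well signal on each plate | control set = vehicle and MePR control wells | format = collagen-coated 384-well format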

[5] = H69AR cell proliferation blockers – human, duplicate replicates, primary screen (AID 580;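 active = viability at or under a set limit in both replicates, limit being median viability minus 3 SD, cut at about 48% in these data, passing the limit was not always enough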;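 note: 100% = mean luminescence of untreated wells and 0% = no signal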); settings: H69AR lung tumor cells viability, ATP luminescence, 72 h; at 10 µM; stronger effect = lower value
[6] = MRP1 drug-resistance reversers in H69AR cells – cell-based, doxorubicin co-treatment, pilot screen (AID 601); settings: CellTiter-Glo, 72 h, at 10 µM; for differential viability (reversal): stronger effect = higher value
[7] = yeast transport mutant growth inhibition pilot in 384-well plates, post-Golgi transport modulator project (AID 636; in the data active = inhibition above about 31%); settings: absorbance 615 nm, about 18 h, stronger effect = higher value
[8] = growth suppression of yeast trafficking mutant, preliminary HTS, modulators of trafficking downstream of Golgi apparatus project, 1536-format plate, OD 615 nm (AID 637; in the data active = inhibition above about 30%); settings: yeast transport mutant growth, absorbance 615 nm, 18 h; stronger effect = higher value
[9] = H69AR cells + 2 uM doxorubicin, measured here: viability with 2 uM doxorubicin, stronger effect = lower value
[10] = H69AR cells, compound alone cytotoxicity

Sequence of Receptor tyrosine-protein kinase erbB-2 (Homo sapiens) (P04626 whole entry, looked up): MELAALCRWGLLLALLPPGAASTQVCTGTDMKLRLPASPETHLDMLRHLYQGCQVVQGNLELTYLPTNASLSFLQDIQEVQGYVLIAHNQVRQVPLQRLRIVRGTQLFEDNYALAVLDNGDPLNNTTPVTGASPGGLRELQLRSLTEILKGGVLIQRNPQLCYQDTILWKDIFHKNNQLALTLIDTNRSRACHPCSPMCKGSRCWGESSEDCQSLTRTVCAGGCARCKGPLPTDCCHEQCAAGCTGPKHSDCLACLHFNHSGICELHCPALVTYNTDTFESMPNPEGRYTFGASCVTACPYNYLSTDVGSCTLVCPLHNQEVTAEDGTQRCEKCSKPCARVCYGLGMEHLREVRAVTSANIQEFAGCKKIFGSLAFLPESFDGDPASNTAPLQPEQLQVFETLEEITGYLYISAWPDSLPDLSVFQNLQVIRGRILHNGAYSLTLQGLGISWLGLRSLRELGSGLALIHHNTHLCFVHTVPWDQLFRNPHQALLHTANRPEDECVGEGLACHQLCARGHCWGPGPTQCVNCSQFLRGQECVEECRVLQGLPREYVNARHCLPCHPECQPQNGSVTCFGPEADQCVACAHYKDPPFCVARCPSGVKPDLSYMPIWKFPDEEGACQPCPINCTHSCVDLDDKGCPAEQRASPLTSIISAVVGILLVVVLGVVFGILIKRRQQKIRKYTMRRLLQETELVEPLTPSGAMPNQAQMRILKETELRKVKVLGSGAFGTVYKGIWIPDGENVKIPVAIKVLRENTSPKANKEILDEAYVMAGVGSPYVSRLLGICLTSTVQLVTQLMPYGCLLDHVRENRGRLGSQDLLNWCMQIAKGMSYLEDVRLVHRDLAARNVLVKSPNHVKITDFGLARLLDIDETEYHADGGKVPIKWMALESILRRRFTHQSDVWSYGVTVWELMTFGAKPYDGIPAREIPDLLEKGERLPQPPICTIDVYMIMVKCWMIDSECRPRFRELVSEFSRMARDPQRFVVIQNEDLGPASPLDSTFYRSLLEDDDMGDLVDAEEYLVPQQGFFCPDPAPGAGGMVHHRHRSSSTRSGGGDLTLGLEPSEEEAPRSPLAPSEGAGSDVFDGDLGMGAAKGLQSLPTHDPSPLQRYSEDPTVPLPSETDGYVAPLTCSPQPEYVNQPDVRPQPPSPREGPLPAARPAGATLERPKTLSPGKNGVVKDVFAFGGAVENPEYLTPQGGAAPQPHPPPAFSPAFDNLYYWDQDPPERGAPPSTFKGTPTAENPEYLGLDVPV

| Structure (SMILES) | viability [1] | Her2 level [2] | viability [3] | viability [4] | viability [5] | differential viability (reversal) ([6]; H69AR cells + 2 uM doxorubicin) | viability [6, 9] | viability [6, 10] | inhibition [7] | inhibition [8] |
| --- | --- | --- | --- | --- | --- | --- | --- | --- | --- | --- |
| O=C(OCCN1C(=O)c2ccccc2C1=O)c1ccc(S(=O)(=O)N2CCCCCC2)cc1 | 114% | 76.5% (inactive) | 114% (inactive) | 78.5% (inactive) | 105% (inactive) | 17.6% (inactive) | 87.6% | 105% | -6.22% (inactive) | 1.11% (inactive) |
| COc1cccc(-n2c(C)nc3c(cnn3-c3ccc(C)cc3)c2=O)c1 | 86% | 102% (inactive) | 86% (inactive) | 79.6% (inactive) | 90.4% (inactive) | -12% (inactive) | 102% | 90.4% | 0.66% (inactive) | -10.5% (inactive) |
| CCOC(=O)c1oc2ccccc2c1NC(=O)COC | 108% | 91.5% (inactive) | 108% (inactive) | 99.5% (inactive) | 102% (inactive) | 9.07% (inactive) | 93.2% | 102% | -4.73% (inactive) | -3.93% (inactive) |
| COC(=O)c1ccc(NC(=O)C(C)N2C(=O)c3ccccc3C2=O)cc1 (stereo not given) | 109% | 94% (inactive) | 109% (inactive) | 108% (inactive) | 108% (inactive) | 14.8% (inactive) | 92.8% | 108% | 0.41% (inactive) | -3.65% (inactive) |
| CN(C(=O)COC(=O)C1CCN(S(=O)(=O)c2cccs2)CC1)C1CCS(=O)(=O)C1 (stereo not given) | 118% | 127% (inactive) | 118% (inactive) | 94.9% (inactive) | 99.8% (inactive) | 12.6% (inactive) | 87.2% | 99.8% | -4.4% (inactive) | -7.74% (inactive) |
| O=C(OCCCN1CCCC1)C1(c2ccccc2)CCCC1 | 82.5% | 117% (inactive) | 82.5% (inactive) | 121% (inactive) | 88.6% (inactive) | 6.39% (inactive) | 82.2% | 88.6% | -2.84% (inactive) | -13.3% (inactive) |
| COc1ccc(C(C(C(=O)c2ccco2)N2CCOCC2)N2CCOCC2)cc1 (stereo not given) | 97% | 95% (inactive) | 97% (inactive) | 85.6% (inactive) | 87.3% (inactive) | -4.03% (inactive) | 91.4% | 87.3% | -6.53% (inactive) | -10.6% (inactive) |
| Cc1cc(NC(=O)CSc2nc3ccccc3n2CC(=O)N2CCCCC2)no1 | 78% | 70% (inactive) | 78% (inactive) | 103% (inactive) | 86.2% (inactive) | 8.37% (inactive) | 77.8% | 86.2% | -5.54% (inactive) | 3.61% (inactive) |
| COc1ccc(-c2nnc3ccc(SC(C(C)=O)C(C)=O)nn23)cc1OC | 90% | 86.5% (inactive) | 90% (inactive) | 87.8% (inactive) | 82.9% (inactive) | 4.92% (inactive) | 78% | 82.9% | -6.62% (inactive) | 6.17% (inactive) |
| Cc1ccc(OC(=O)NC2CCS(=O)(=O)C2)cc1C (stereo not given) | 108% | 95% (inactive) | 108% (inactive) | 103% (inactive) | 95.3% (inactive) | 2.59% (inactive) | 92.7% | 95.3% | -2.11% (inactive) | 6.23% (inactive) |
| Cc1cc(C)n(-c2ccc(C(=O)Oc3ccc4c(c3)OCO4)cc2)n1 | 80% | 83.5% (inactive) | 80% (inactive) | 92.3% (inactive) | 90.7% (inactive) | 2.71% (inactive) | 88% | 90.7% | -4.13% (inactive) | -1.11% (inactive) |
| COC(=O)C1(C)NC(c2ccco2)C2C(=O)N(c3ccc(C)cc3)C(=O)C21 (stereo not given) | 106% | 95% (inactive) | 106% (inactive) | 96.6% (inactive) | 91.5% (inactive) | -3% (inactive) | 94.5% | 91.5% | -5.27% (inactive) | -3.83% (inactive) |
| Cn1c(=O)n(C)c2cc(CNc3ccc(N4CCOCC4)c(C(=O)O)c3)ccc21 | 107% | 89.5% (inactive) | 107% (inactive) | 113% (inactive) | 89.6% (inactive) | -2.67% (inactive) | 92.2% | 89.6% | -3.33% (inactive) | 0.49% (inactive) |
| CCN(CC)c1ccc(-c2c(C#N)c(N)nc(OC)c2C#N)cc1 | 75.5% | 88.5% (inactive) | 75.5% (inactive) | 81.3% (inactive) | 79.4% (inactive) | -4.16% (inactive) | 83.5% | 79.4% | -1.17% (inactive) | -8.36% (inactive) |
| O=S(=O)(Nc1ccc(Cc2ccncc2)cc1)N1CCCC1 | 88% | 94% (inactive) | 88% (inactive) | 104% (inactive) | 92.4% (inactive) | -6.24% (inactive) | 98.6% | 92.4% | -3.92% (inactive) | -1.97% (inactive) |
| O=C(Cn1nnc(-c2cccc(C(F)(F)F)c2)n1)NC(=O)NCc1ccco1 | 89% | 102% (inactive) | 89% (inactive) | 98.3% (inactive) | 74.1% (inactive) | -3.41% (inactive) | 77.5% | 74.1% | -1.05% (inactive) | -1.82% (inactive) |
| COc1ccc(S(=O)(=O)N2CCN(CC(=O)Nc3ccc(F)c(F)c3)CC2)cc1 | 88.5% | 86% (inactive) | 88.5% (inactive) | 75.6% (inactive) | 91.1% (inactive) | -2.83% (inactive) | 93.9% | 91.1% | -1.73% (inactive) | -1.94% (inactive) |
| CC(C)Cc1cc(C(=O)Nc2c(F)cc(F)cc2Br)no1 | 88.5% | 106% (inactive) | 88.5% (inactive) | 107% (inactive) | 113% (inactive) | 30% (inactive) | 82.8% | 113% | 0.64% (inactive) | -4.33% (inactive) |
| COc1cccc(CNC(=O)CCn2c(=O)oc3ccccc32)c1 | 77.5% | 94.5% (inactive) | 77.5% (inactive) | 94.7% (inactive) | 86.4% (inactive) | -3.03% (inactive) | 89.4% | 86.4% | -5.92% (inactive) | -1.82% (inactive) |
| CN(Cc1cccs1)CC(O)COCc1ccco1 (stereo not given) | 107% | 91.5% (inactive) | 107% (inactive) | 109% (inactive) | 90.5% (inactive) | -3.35% (inactive) | 93.9% | 90.5% | -3.92% (inactive) | 2.22% (inactive) |
| Cc1ccc(CCNC(=O)C2CCCN(S(=O)(=O)c3cnc[nH]3)C2)cc1 (stereo not given) | 102% | 121% (inactive) | 102% (inactive) | 101% (inactive) | 101% (inactive) | 6.71% (inactive) | 94% | 101% | -0.8% (inactive) | -2.17% (inactive) |
| Fc1cccc2sc(N3CCOCC3)nc12 | 93.5% | 80.5% (inactive) | 93.5% (inactive) | 83.9% (inactive) | 96.8% (inactive) | 15.4% (inactive) | 81.4% | 96.8% | -4.87% (inactive) | 5.17% (inactive) |
| Cc1ccccc1NC(=O)C1CCN(c2cnccn2)CC1 | 98.5% | 103% (inactive) | 98.5% (inactive) | 89.2% (inactive) | 101% (inactive) | 8.59% (inactive) | 92.2% | 101% | -7.07% (inactive) | -5.48% (inactive) |
| O=C(CCSc1nc(-c2ccco2)cc(C(F)(F)F)n1)Nc1ccc2c(c1)OCO2 | 83% | 94.5% (inactive) | 83% (inactive) | 56.3% (inactive) | 78.4% (inactive) | -10.1% (inactive) | 88.5% | 78.4% | -7.47% (inactive) | 3.81% (inactive) |
| COc1ccc(S(=O)(=O)Nc2ccc(F)c(F)c2)cc1Cl | 74% | 82.5% (inactive) | 74% (inactive) | 90.4% (inactive) | 90.2% (inactive) | -2.64% (inactive) | 92.8% | 90.2% | -4.59% (inactive) | 4.26% (inactive) |
| O=C(CN1CCN(C(=O)c2ccccc2)CC1)Nc1ncc(Br)cc1Br | 76.5% | 100% (inactive) | 76.5% (inactive) | 92.2% (inactive) | 77.9% (inactive) | -6.92% (inactive) | 84.8% | 77.9% | -2.4% (inactive) | -5.74% (inactive) |
| CCOc1ccc(-n2cc(C(=O)N3CCN(C)CC3)c3cc(OC)c(OC)cc3c2=O)cc1 | 87% | 104% (inactive) | 87% (inactive) | 103% (inactive) | 97.1% (inactive) | -12.4% (inactive) | 110% | 97.1% | 1.62% (inactive) | -0.16% (inactive) |
| COc1ccccc1-c1noc(-c2cccnc2)n1 | 94% | 102% (inactive) | 94% (inactive) | 117% (inactive) | 92.3% (inactive) | 0.91% (inactive) | 91.4% | 92.3% | -2.89% (inactive) | -0.66% (inactive) |
| O=C(Cn1c(SCC(=O)N2CCCc3ccccc32)nc2ccccc21)N1CCCC1 | 94% | 96% (inactive) | 94% (inactive) | 104% (inactive) | 98.3% (inactive) | 4.66% (inactive) | 93.6% | 98.3% | -6.05% (inactive) | -2.38% (inactive) |

Reference: PubChem BioAssay
